Records with an inconclusive call do not appear.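 Rule for the calls, unless noted: active = viability at or below 27.92% in each of two runs, the all-compound median minus 4 SD; inconclusive = no clear call, values can overlap the other calls; inactive = the rest.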
Tests used:
[1] = OD615 S. cerevisiae growth inhibition, permissive medium, pilot counter-assay, permissive growth control for S. cerevisiae lifespan shortening project (AID 705;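 active = growth inhibition above 25% in both replicates, a cutoff set 3 SD above the mean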); details: OD615, 24 h, at 10 µM, active compounds read high
Procedure, shortened: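 Timing: 24 h exposure, 30 °C / Material: Saccharomyces cerevisiae strain carrying genetically modified DeaD replicative-lifespan system / Signal: OD at 615 nm / Compound: 10 µM single dose, 0.25% DMSO / Medium: SC raffinose/galactose permissive medium / Evaluation: reduction in yeast growth (OD615)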

[2] = Restrictive medium S. cerevisiae growth inhibition, OD615, pilot screen of yeast lifespan reduction project, restrictive growth control (AID 706;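 active = growth inhibition above a set limit, 3 SD over mean compound inhibition, in both replicates, cut at about 43% in these data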;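 note: modified DeaD lifespan yeast strain shifted to restrictive glucose medium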); details: OD615, 48 h, at 10 µM, active compounds read high
Procedure, shortened: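 System: Engineered S. cerevisiae DeaD strain | Detection: OD615 | Buffer or medium: CSMM-D glucose medium | Doses: 10 µM compound, 0.25% DMSO | Timing: 4 h pre-growth plus 48 h compound exposure, 30 °C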

[3] = viability gain of MRP-1-high H69AR cells under doxorubicin, pilot screen, MRP-1 activator project, CellTiter-Glo, duplicate (AID 807;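 active = viability increase at or above a cutoff of the median across tested compounds plus 3 SD, cut at about 8.5% in these data, passing the limit was not always enough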;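 note: compound pretreatment 18-22 h then 72 h combined with doxorubicin; 0% = doxorubicin alone and 100% = vehicle without doxorubicin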); details: H69AR viability with doxorubicin, CellTiter-Glo luminescence; at 10 µM; active compounds read high
[4] = growth suppression of beta-catenin knockout HCT116, pilot screen, human colon tumor cells (AID 823;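 active = cell viability at or below a set limit in both duplicate runs, the limit being the all-compound median minus 4 SD, cut at about 23% in these data, passing the limit was not always enough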;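 note: 0% = wells killed by 20 µM Hyamine and 100% = untreated DMSO cell wells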); details: CellTiter-Glo, 60 h, at 10 µM, active compounds read low
[5] = growth suppression of PTEN-deleted HCT116, pilot screen, cell-based, HCT116 clonal line, CellTiter-Glo (AID 824); details: 60 h, at 10 µM, active compounds read low;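 note: 0% = 20 µM Hyamine control and 100% = vehicle cell control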
[6] = inhibitors of the yeast RAM network, pilot screen, dse1pr::URA3 reporter, 5-FOA selection (AID 869;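 active = inhibition over a set limit, the all-compound mean plus 3 SD, in both replicate runs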;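 note: 0% = DMSO wells with no growth and 100% = 10 µM 1-NA-PP1 with full growth; RAM network block rescues cells from 5-FOA so hits raise OD615 growth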); details: S. cerevisiae dse1pr::URA3 5-FOA growth, OD615, 2 d; at 10 µM; active compounds read high; strain carries analog-sensitive mutant Cbk1 kinase
[7] = RAM signaling pathway blockade in yeast – S. cerevisiae, Pdr1DBD-CYC8 efflux-inhibited sensitized strain, primary screen (AID 1298;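 active = RAM network inhibition above 8.4% in each of two replicates, 3 SD over the compound average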;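 note: 0% = DMSO untreated cells without growth and 100% = 10 µM 1-NA-PP1 full growth; higher means more yeast growth rescued from 5-FOA killing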); details: S. cerevisiae cbk1-as DSE1-URA3 strain, 5-FOA growth OD615, 2 d; at 50 µM; active compounds read high

CCOC(=O)N1CCN(C(=O)CSc2nc3c(cnn3-c3ccc(C)cc3)c(=O)[nH]2)CC1
inactive: growth inhibition [1] -0.175% | growth inhibition [2] 4.84% | viability increase [3] -4.44% | viability [4] 95.7% | viability [5] 94.1% | inhibition [6] -0.44% | RAM network inhibition [7] 3.12%

O=C(c1ccco1)N1CCN(C(=O)c2oc(=O)c3ccccc3c2-c2ccccc2)CC1
inactive: growth inhibition [1] -6.24% | growth inhibition [2] -4.58% | viability increase [3] -1.47% | viability [4] 105% | viability [5] 98.5% | inhibition [6] 0.68% | RAM network inhibition [7] 3.83%

O=C(CCSCCc1ccccn1)Nc1nccs1
inactive: growth inhibition [1] 6.12% | growth inhibition [2] 8.44% | viability increase [3] -0.56% | viability [4] 102% | viability [5] 94.8% | inhibition [6] 2.55% | RAM network inhibition [7] 0.66%

N#Cc1nc(COc2ccccc2F)oc1NCc1ccc(F)cc1
inactive: growth inhibition [1] -5.23% | growth inhibition [2] 6.15% | viability increase [3] -4.08% | viability [4] 92.1% | viability [5] 90.7% | inhibition [6] 0.39% | RAM network inhibition [7] 8.3%

CCc1c(C)sc(NC(=O)c2cc(C)no2)c1C#N
inactive: growth inhibition [1] 1.33% | growth inhibition [2] 8.59% | viability increase [3] -0.5% | viability [4] 99% | viability [5] 93.4% | inhibition [6] 1.31% | RAM network inhibition [7] 6.13%

C=CCn1c(SCCN2CCCCC2)nc2c1c(=O)[nH]c(=O)n2C
inactive: growth inhibition [1] -3.65% | growth inhibition [2] 6.96% | viability increase [3] -1.07% | viability [4] 109% | viability [5] 99.8% | inhibition [6] 1.17% | RAM network inhibition [7] 1.65%

Cc1nc2sc(C(c3ccccc3)N3CCN(C)CC3)c(O)n2n1 (stereo not drawn)
inactive: growth inhibition [1] -3.65% | growth inhibition [2] 8.75% | viability increase [3] 0.48% | viability [4] 100% | viability [5] 103% | inhibition [6] 2.15% | RAM network inhibition [7] 2.45%

Cc1nc2ccc(N)cc2s1
inactive: growth inhibition [1] -15.7% | growth inhibition [2] -13.4% | viability increase [3] -2.73% | viability [4] 109% | viability [5] 112% | inhibition [6] 0.07% | RAM network inhibition [7] 1.25%

CCOC(=O)Cn1c(=O)oc2cc(S(=O)(=O)N3CCN(c4ccccn4)CC3)ccc21
inactive: growth inhibition [1] 10.4% | growth inhibition [2] 6.56% | viability increase [3] -2.64% | viability [4] 96.3% | viability [5] 99.5% | inhibition [6] 0.75% | RAM network inhibition [7] 3.64%

CCN(CC)CCCNC(=O)C1c2ccccc2C(=O)N(C)C1c1ccc(OC)cc1 (stereo not drawn)
inactive: growth inhibition [1] -23% | growth inhibition [2] -20.7% | viability increase [3] 0.37% | viability [4] 96.5% | viability [5] 97.3% | inhibition [6] 3.1% | RAM network inhibition [7] 2.54%

COC(=O)c1ccccc1NS(=O)(=O)c1cn(C)c(=O)n(C)c1=O
inactive: growth inhibition [1] -1.82% | growth inhibition [2] -6.46% | viability increase [3] -1.59% | viability [4] 101% | viability [5] 92.6% | inhibition [6] 0.585% | RAM network inhibition [7] 1.2%

O=C(CCS(=O)(=O)c1cccc2nonc12)NCCc1ccccc1
inactive: growth inhibition [1] -9.93% | growth inhibition [2] -23.2% | viability increase [3] -3.1% | viability [4] 103% | viability [5] 99.1% | inhibition [6] 4.24% | RAM network inhibition [7] 5.03%

COc1cccc(N2CCN(C(=O)CN(C)S(=O)(=O)c3ccc4c(c3)CCC(=O)N4)CC2)c1
inactive: growth inhibition [1] -2.86% | growth inhibition [2] -13.8% | viability increase [3] -2.87% | viability [4] 87.6% | viability [5] 85.5% | inhibition [6] 0.59% | RAM network inhibition [7] 7.09%

COc1ccc(Br)cc1S(=O)(=O)N(CC(=O)N1CCOCC1)c1ccccc1
inactive: growth inhibition [1] -2.82% | growth inhibition [2] -7.74% | viability increase [3] -2.08% | viability [4] 98.1% | viability [5] 98.6% | inhibition [6] 2.6% | RAM network inhibition [7] 3.62%

NC(=O)c1cc(S(=O)(=O)Nc2cccc(F)c2)co1
inactive: growth inhibition [1] -17.4% | growth inhibition [2] -9.41% | viability increase [3] -0.8% | viability [4] 103% | viability [5] 103% | inhibition [6] 1.69% | RAM network inhibition [7] 2.85%

COc1ccc(N2CCC(CNC(=O)Nc3ccc(C)c(C)c3)C2)cc1 (stereo not drawn)
inactive: growth inhibition [1] -8.33% | growth inhibition [2] -2.14% | viability increase [3] 1.23% | viability [4] 91.2% | viability [5] 74.8% | inhibition [6] 0.77% | RAM network inhibition [7] 2.95%

CCOC(=O)N1CCN(C(=O)c2cnn3ccccc23)CC1
inactive: growth inhibition [1] -9.02% | growth inhibition [2] -2.02% | viability increase [3] -1.3% | viability [4] 103% | viability [5] 100% | inhibition [6] 4.82% | RAM network inhibition [7] -1.68%

COc1cc(SC)ccc1C(=O)Nc1ccc2c(c1)CCN2S(C)(=O)=O
inactive: growth inhibition [1] -4.62% | growth inhibition [2] -7.36% | viability increase [3] 0.15% | viability [4] 100% | viability [5] 94.2% | inhibition [6] 3.22% | RAM network inhibition [7] 4.39%

COc1ccc(Cl)cc1NC(=O)c1cnc2sccn2c1=O
inactive: growth inhibition [1] -6.94% | growth inhibition [2] 9.97% | viability increase [3] -5.14% | viability [4] 82.9% | viability [5] 82.6% | inhibition [6] 4.45% | RAM network inhibition [7] 6.59%

CCc1ccc(S(=O)(=O)NCc2csc(-c3cccnc3)n2)s1
inactive: growth inhibition [1] -13.1% | growth inhibition [2] 1.16% | viability increase [3] -0.39% | viability [4] 103% | viability [5] 101% | inhibition [6] 2.68% | RAM network inhibition [7] 2.28%

Cc1ccc(C(C(=O)NC2CCCC2)N2CCCCC2)cc1 (stereo not drawn)
inactive: growth inhibition [1] -2.54% | growth inhibition [2] -13.5% | viability increase [3] -1.32% | viability [4] 86.9% | viability [5] 90.6% | inhibition [6] 2.38% | RAM network inhibition [7] 5.61%

O=C(Nc1ccccc1Cl)N1CCN(c2ccc3nnc(-c4ccccc4)n3n2)CC1
inactive: growth inhibition [1] 6.99% | growth inhibition [2] 29.4% | viability increase [3] -4.19% | viability [4] 79.4% | viability [5] 74.8% | inhibition [6] 0.435% | RAM network inhibition [7] 2.07%

O=C1CCCN1CC(CN1CCOCC1)Sc1nnnn1-c1ccccc1 (stereo not drawn)
inactive: growth inhibition [1] -0.73% | growth inhibition [2] 7.22% | viability increase [3] -3.37% | viability [4] 100% | viability [5] 105% | inhibition [6] 1.56% | RAM network inhibition [7] 5.8%

COCCCNC(=O)CN(c1ccc(Cl)c(Cl)c1)S(C)(=O)=O
inactive: growth inhibition [1] 0.93% | growth inhibition [2] -7.01% | viability increase [3] -1.44% | viability [4] 99.4% | viability [5] 101% | inhibition [6] 0.96% | RAM network inhibition [7] -0.77%
